# Rin1 Abl inh: inhibitors of human Rin1-Abl protein interaction; TR-FRET Rin1/Abl binding, biochemical; inhibition, % at 7.35 µM; 360,000 compounds, 0.4% hits; in the data active = inhibition above about 5%, passing the limit was not always enough
# CAL PDZ FP-1: human CAL PDZ-peptide interaction inhibition; Q9HD26; purified CAL PDZ, TMR-peptide fluorescence polarization, 1 h; inhibition, % at 20 µM; 330,000 compounds, 0.02% hits; AID 504414;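 active = highest replicate inhibition of at least 40%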
#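 Material: tagged CAL PDZ protein CerCALP, purified; buffer or medium: sodium phosphate/NaCl buffer pH 7.4 with TCEP, IgG, Thesit; also added: fluorescent TMR peptide probe; schedule: 1 h incubation at room temperature before polarization reading; technique: fluorescence polarization from S- and P-plane intensities, G-factor corrected; control set: unlabelled peptide and DMSO controls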
# PDI turbidity: blocks human protein disulfide isomerase activity | PDI insulin aggregation turbidity, A650, 90 min | inhibition, % at 10 µM | 350,000 compounds, 0.052% hits;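 active = mean inhibition across replicates of 30% or more, whatever share of single replicates reach that level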
# Target sequence (P07237 whole entry, looked up): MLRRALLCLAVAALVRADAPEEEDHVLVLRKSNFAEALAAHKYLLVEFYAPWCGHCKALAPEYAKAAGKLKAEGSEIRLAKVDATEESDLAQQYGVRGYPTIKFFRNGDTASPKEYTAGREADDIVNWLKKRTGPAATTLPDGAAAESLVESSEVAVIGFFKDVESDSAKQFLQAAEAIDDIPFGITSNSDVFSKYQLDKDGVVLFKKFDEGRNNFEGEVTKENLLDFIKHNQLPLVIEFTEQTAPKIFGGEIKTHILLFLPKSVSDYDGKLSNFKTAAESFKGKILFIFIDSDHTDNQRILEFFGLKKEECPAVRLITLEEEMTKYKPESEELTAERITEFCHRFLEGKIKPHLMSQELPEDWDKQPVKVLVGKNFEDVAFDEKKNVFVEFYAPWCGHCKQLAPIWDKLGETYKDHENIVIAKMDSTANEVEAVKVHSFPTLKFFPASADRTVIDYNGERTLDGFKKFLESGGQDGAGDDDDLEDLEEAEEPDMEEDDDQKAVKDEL
# ERAP1 inh: ERAP1 (human) enzyme inhibition | recombinant ERAP1, Leu-AMC fluorescence, 60 min | inhibition, % at 10.7 µM | Q9NZ08 | 340,000 compounds, 0.15% hits;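 active = mean replicate inhibition of at least 30%, or all replicates individually reaching that 30% level; inactive = mean below 30% and not every replicate reaching it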
# CAL PDZ FP-2: CAL PDZ (human) peptide binding inhibition | purified CAL PDZ, TMR-peptide fluorescence polarization, 1 h | inhibition, % at 24.9 µM | 300,000 compounds, 0.92% hits;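 active = mean inhibition of at least 30% with at least half of replicates also reaching 30%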
# ERp5 block: blocks human ERp5 reductase activity on insulin; inhibition, % at 9.99 µM; ERp5 insulin aggregation, absorbance 650 nm, 90 min; AID 651711; Q15084; 350,000 compounds, 0.05% hits;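 active = mean replicate inhibition above about 25%, with every replicate also reaching it, limit read from the data, passing the limit was not always enough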
# A number is an active result; n = inactive; x = no result given. Shown are actives, neighbours in structure and some others; about 1.1% of the full set was active somewhere.
SMILES,Rin1 Abl inh,CAL PDZ FP-1,PDI turbidity,ERAP1 inh,CAL PDZ FP-2,ERp5 block
O=C(c1cccc(F)c1)N1CCN(S(=O)(=O)c2ccccc2)CC1,n,n,n,x,n,x
CCN(CC(=O)Nc1ccccc1C(F)(F)F)C(=O)Cn1c(=O)cnc2ccccc21,n,n,n,32,n,n
COC(=O)C(CC(=O)c1ccc(C)cc1)n1nc(C)cc1C (centres undefined),n,n,n,n,129,n
O=C(CCNS(=O)(=O)c1ccc(Cl)cc1)OCC(=O)N1CCN(C(=O)c2ccco2)CC1,n,n,n,n,n,n
COc1ccc(Cn2c(=O)n(Cc3ccco3)c(=N)c3c4c(sc32)COC(C)(C)C4)cc1,n,n,n,x,58.7,x
CCOC(=O)c1cc(C#N)c(N2CCN(C(=O)c3cccc(C(F)(F)F)c3)CC2)nc1C(F)(F)F,n,n,n,n,65.2,n
Cc1ccc(S(=O)(=O)N[C@H](C(=O)OCC(=O)NC(=O)Nc2ccc3c(c2)OCCO3)C(C)C)cc1,n,n,n,x,n,x
CC(=O)Oc1cc(C(=O)OCC(=O)NC23CC4CC(CC(C4)C2)C3)cc(OC(C)=O)c1OC(C)=O,9.8,n,n,n,x,n
CCCN1[C@@H]2c3ccc(-c4ccc(F)cc4)c(=O)n3C[C@H]1[C@H](CO)[C@H]2C(=O)NCCc1cn(C)cn1,x,x,x,n,x,n
CN(C)c1ccc2nc3ccc(=O)cc-3sc2c1,14,x,n,n,x,n
Cc1nc(-c2ccc(NC(=O)Cc3ccccc3)cc2)cs1,n,x,n,n,66.2,n
COc1ccccc1NC(=O)C1CCN(C(=O)NCc2ccccc2)CC1,n,n,n,n,56,n
O=C(c1ccc(NC2=NC3CS(=O)(=O)CC3S2)cc1)N1CCN(c2ccccc2)CC1 (centres undefined),n,n,x,n,n,n
CCN(CC)S(=O)(=O)c1ccc(S(=O)(=O)N2CCC(C(=O)NC3CCN(Cc4ccccc4)CC3)CC2)cc1,n,n,n,x,n,x
c1ccc(CNc2nc(NCc3cccs3)nc3ccsc23)cc1,n,x,n,n,x,n
CCOc1ccc(NC(=S)NC(=O)C2CCCC2)cc1,n,n,n,n,32.1,n
O=C1OC2(CCCCC2)OC(=O)C1=CNc1nc2ccccc2s1,n,n,n,x,52,x
C[C@H](CO)N1C[C@H](C)[C@H](CN(C)C(=O)NC2CCCCC2)Oc2ccc(NS(=O)(=O)c3ccc(Cl)cc3)cc2C1=O,x,x,x,n,x,n
CCOCCc1nnc(NC(=O)C2CC(=O)N(CCc3ccc(F)cc3)C2)s1 (centres undefined),n,n,n,n,58.7,n
COc1ccc2c3c(n(C)c2c1)[C@@H](CO)N(S(C)(=O)=O)CC31CCN(CC2CCCC2)CC1,x,x,x,n,x,n
CCOc1ccccc1N1CCN(Cc2cccc(OC)c2O)CC1,n,n,n,x,n,x
C[C@H]1CN([C@@H](C)CO)C(=O)c2cccc(NC(=O)Nc3ccc(F)cc3)c2O[C@@H]1CN(C)C(=O)Nc1ccccc1,x,x,x,n,x,n
C[C@@H]1CCCCO[C@@H](CN(C)C(=O)CCC(F)(F)F)[C@H](C)CN([C@@H](C)CO)C(=O)c2cc(NS(=O)(=O)c3ccc(Cl)cc3)ccc2O1,x,x,x,n,x,64
Cc1cc(C)c(N2C(=NC(=O)CCCC(=O)O)SC3CS(=O)(=O)CC32)c(C)c1 (centres undefined),n,n,n,x,41,x
COc1ccc(S(=O)(=O)Nc2cccc3c2O[C@H](CN(C)S(=O)(=O)c2cn(C)cn2)[C@H](C)CN([C@H](C)CO)C3=O)cc1,x,x,x,n,x,n
SMILES,Rin1 Abl inh,CAL PDZ FP-1,PDI turbidity,ERAP1 inh,CAL PDZ FP-2,ERp5 block
Cn1nnnc1SCC(=O)NCc1cccs1,n,n,n,x,52.8,x
C#CCOCCOCCOCCNc1nc(N2CCOCC2)nc(N2CCN(C(=O)CCCCCCCCCCNC(=O)[C@@H](CCSC)n3cc(CCO)nn3)CC2)n1,n,n,n,x,n,n
CCCC(=O)Nc1ccc2c(c1)C(=O)N(C)C[C@H](OC)[C@H](C)CN(C(=O)CN(C)C)[C@H](C)CO2,x,x,x,n,x,n
Cn1c(=S)[nH]c2scc(-c3cccs3)c2c1=O,n,n,n,n,65.8,n
CCNC(=S)N1CCC(C(O)(c2ccccc2)c2ccccc2)CC1,n,n,n,n,n,n
CCCC(=O)Nc1ccc(NC(=O)c2ccccc2Cl)nc1,n,x,n,x,40.8,x
CN(C)S(=O)(=O)c1ccc(Cl)c(NC(=O)CSc2nnnn2-c2ccc(O)cc2)c1,n,n,41.2,n,n,n
CCCN1[C@@H]2c3ccc(-c4ccccc4)c(=O)n3C[C@@H]2[C@@H](CO)[C@@H]1C(=O)N[C@H](C)c1ccccc1,x,x,x,n,x,n
